Experiments:
SW-620 = experiment: Cytotoxicity against human SW620 cells after 48 hrs by SRB assay; assay type: functional; conditions: SW-620, 48 h
Method in brief: (§1)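 NCI 60-cell screen. Cells grew 24 h (37 °C, 5% CO2) before compound was added. Compounds were in DMSO and diluted in medium with gentamicin, then tested at five levels (100, 10, 1.0, 0.1, 0.01 µM) with 48 h continuous exposure. Adherent cells were fixed with TCA (10% final) and stained with 0.4% SRB, absorbance read at 515 nm. A time-zero plate was included. LC50 is the concentration giving 50% loss of protein relative to time zero.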

DU-145 = experiment: Cytotoxicity against human DU145 cells after 48 hrs by SRB assay; assay type: functional; conditions: DU-145, 48 h
Method in brief: (§2)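 NCI 60-cell-line screen. Cells preincubated 24 h at 37 °C, 5% CO2; time-zero plates TCA-fixed. Compounds dissolved in DMSO and tested at five concentrations (100, 10, 1.0, 0.1, 0.01 µM) for 48 h continuous exposure. Adherent cells fixed with cold TCA (10% final), then SRB stained; absorbance at 515 nm. GI50, TGI and LC50 calculated from growth relative to time-zero and untreated controls.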

SK-MEL-28 = experiment: Cytotoxicity against human SK-MEL-28 cells after 48 hrs by SRB assay; assay type: functional; conditions: SK-MEL-28, 48 h; for CC50: read-out: LC50 (the source's name); method in brief: as §2
SNB-75 = experiment: Cytotoxicity against human SNB75 cells after 48 hrs by SRB assay; assay type: functional; conditions: SNB-75, 48 h; method in brief: as §1
Hs-578T = experiment: Cytotoxicity against human Hs578T cells after 48 hrs by SRB assay; assay type: functional; method in brief: as §2
[1] = Cytotoxicity against human EKVX cells after 48 hrs by SRB assay; assay type: functional; method in brief: as §2
A498 = experiment: Cytotoxicity against human A498 cells after 48 hrs by SRB assay; assay type: functional; conditions: A498, 48 h; for CC50: read-out: LC50 (the source's name); method in brief: as §2
ACHN = experiment: Cytotoxicity against human ACHN cells after 48 hrs by SRB assay; assay type: functional; conditions: for CC50: read-out: LC50 (the source's name); method in brief: as §2
MCF7 = experiment: Cytotoxicity against human MCF7 cells after 48 hrs by SRB assay; assay type: functional; conditions: MCF7, 48 h; for CC50: read-out: LC50 (the source's name); method in brief: as §2
OVCAR-3 = experiment: Cytotoxicity against human OVCAR3 cells after 48 hrs by SRB assay; assay type: functional; conditions: OVCAR-3, 48 h; method in brief: as §2
SNB-19 = experiment: Cytotoxicity against human SNB19 cells after 48 hrs by SRB assay; assay type: functional; conditions: SNB-19, 48 h; method in brief: as §1
UO-31 = experiment: Cytotoxicity against human UO31 cells after 48 hrs by SRB assay; assay type: functional; conditions: UO-31, 48 h; method in brief: as §1
MDA-MB-231 = experiment: Cytotoxicity against human MDA-MB-231 cells after 48 hrs by SRB assay; assay type: functional; conditions: MDA-MB-231, 48 h; method in brief: as §2
K562 = experiment: Cytotoxicity against human K562 cells after 48 hrs by SRB assay; assay type: functional; conditions: K562, 48 h; method in brief: as §2
HOP-62 = experiment: Cytotoxicity against human HOP62 cells after 48 hrs by SRB assay; assay type: functional; conditions: HOP-62, 48 h; method in brief: as §2
CCRF-CEM = experiment: Cytotoxicity against human CCRF-CEM cells after 48 hrs by SRB assay; assay type: functional; method in brief: as §2
HOP-92 = experiment: Cytotoxicity against human HOP92 cells after 48 hrs by SRB assay; assay type: functional; conditions: HOP-92, 48 h; method in brief: as §2
PC-3 = experiment: Cytotoxicity against human PC3 cells after 48 hrs by SRB assay; assay type: functional; conditions: PC-3, 48 h; method in brief: as §2
UACC-257 = experiment: Cytotoxicity against human UACC257 cells after 48 hrs by SRB assay; assay type: functional; conditions: UACC-257, 48 h; method in brief: as §1
OVCAR-4 = experiment: Cytotoxicity against human OVCAR4 cells after 48 hrs by SRB assay; assay type: functional; conditions: OVCAR-4, 48 h; method in brief: as §2
NCI-H23 = experiment: Cytotoxicity against human NCI-H23 cells after 48 hrs by SRB assay; assay type: functional; conditions: NCI-H23, 48 h; for CC50: read-out: LC50 (the source's name); method in brief: as §2
HL-60(TB) = experiment: Cytotoxicity against human HL-60(TB) cells after 48 hrs by SRB assay; assay type: functional; conditions: HL-60, 48 h; for CC50: read-out: LC50 (the source's name); method in brief: as §2
786-0 = experiment: Cytotoxicity against human 786-0 cells after 48 hrs by SRB assay; assay type: functional; conditions: 786-0, 48 h; method in brief: as §2
OVCAR-5 = experiment: Cytotoxicity against human OVCAR5 cells after 48 hrs by SRB assay; assay type: functional; conditions: OVCAR-5, 48 h; method in brief: as §2
MOLT-4 = experiment: Cytotoxicity against human MOLT4 cells after 48 hrs by SRB assay; assay type: functional; conditions: MOLT-4, 48 h; method in brief: as §2
TK-10 = experiment: Cytotoxicity against human TK10 cells after 48 hrs by SRB assay; assay type: functional; conditions: TK-10, 48 h; method in brief: as §1
[2] = Toxicity in RBC (unknown origin) assessed as hemolysis after 48 hrs at 20 to 80 ug/ml by spectrophotometry; assay type: cell-based, Erythrocyte; conditions: red blood cells (RBC); read-out: Activity
Method in brief: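 Red blood cells at 5% hematocrit in RPMI 1640 exposed to 20, 40 and 80 µg/mL for 48 h at 37 °C; free hemoglobin read spectrophotometrically at 542 nm.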

COc1ccc(C2CC(c3cccc(Nc4ccnc5cc(Cl)ccc45)c3)=NN2C=O)cc1 (stereo not given)
GI50 (SW-620): 0.36 µM | LC50 (SW-620): > 100 µM | GI50 (DU-145): 1.35 µM | LC50 (concentration killing 50% of cells) (DU-145): > 100 µM | GI50 (SK-MEL-28): 0.96 µM | CC50 (SK-MEL-28): > 100 µM | GI50 (SNB-75): 0.33 µM | LC50 (50% net cell kill) (SNB-75): > 100 µM | GI50 (Hs-578T): 0.36 µM | LC50 (50% net cell kill) (Hs-578T): > 100 µM | GI50 [1]: 0.64 µM | LC50 [1]: > 100 µM | GI50 (A498): 0.26 µM | CC50 (A498): > 100 µM | GI50 (ACHN): 0.87 µM | CC50 (ACHN): > 100 µM | GI50 (MCF7): 0.37 µM | CC50 (MCF7): > 100 µM | GI50 (OVCAR-3): 0.47 µM | LC50 (OVCAR-3): 77.4 µM | GI50 (SNB-19): 0.87 µM | LC50 (SNB-19): > 100 µM | GI50 (UO-31): 0.85 µM | LC50 (UO-31): > 100 µM | GI50 (MDA-MB-231): 3.19 µM | LC50 (concentration killing 50% of cells present at time zero) (MDA-MB-231): > 100 µM | GI50 (K562): 0.29 µM | LC50 (concentration killing 50% of cells) (K562): > 100 µM | GI50 (HOP-62): 0.66 µM | LC50 (50% lethal concentration) (HOP-62): > 100 µM | GI50 (CCRF-CEM): 0.68 µM | LC50 (concentration killing 50% of cells relative to time zero) (CCRF-CEM): > 100 µM | GI50 (HOP-92): > 100 µM | LC50 (concentration killing 50% of cells) (HOP-92): > 100 µM | GI50 (PC-3): 0.85 µM | LC50 (PC-3): > 100 µM | LC50 (UACC-257): > 100 µM | GI50 (OVCAR-4): 0.89 µM | LC50 (OVCAR-4): > 100 µM | GI50 (NCI-H23): 0.95 µM | CC50 (NCI-H23): > 100 µM | GI50 (HL-60(TB)): 0.25 µM | CC50 (HL-60(TB)): 5.28 µM | GI50 (786-0): 0.53 µM | LC50 (786-0): > 100 µM | GI50 (OVCAR-5): 3.51 µM | LC50 (OVCAR-5): > 100 µM | GI50 (MOLT-4): 0.49 µM | LC50 (MOLT-4): > 100 µM

O=CN1N=C(c2ccc(Nc3ccnc4cc(Cl)ccc34)cc2)CC1c1ccccc1 (stereo not given)
GI50 (SW-620): 2.73 µM | LC50 (SW-620): 68.7 µM | GI50 (TK-10): 9.51 µM | LC50 (concentration giving 50% cell loss vs time zero) (TK-10): > 100 µM | GI50 (DU-145): 3.8 µM | LC50 (concentration killing 50% of cells) (DU-145): > 100 µM | GI50 (SK-MEL-28): 8.35 µM | CC50 (SK-MEL-28): > 100 µM | GI50 (SNB-75): 5.03 µM | LC50 (50% net cell kill) (SNB-75): > 100 µM | GI50 (Hs-578T): 3.77 µM | LC50 (50% net cell kill) (Hs-578T): > 100 µM | GI50 [1]: 4.94 µM | LC50 [1]: > 100 µM | GI50 (A498): 1.3 µM | CC50 (A498): > 100 µM | GI50 (ACHN): 4.21 µM | CC50 (ACHN): > 100 µM | GI50 (MCF7): 3.42 µM | CC50 (MCF7): > 100 µM | GI50 (OVCAR-3): 2.78 µM | LC50 (OVCAR-3): 43.2 µM | GI50 (SNB-19): 5.13 µM | LC50 (SNB-19): > 100 µM | GI50 (UO-31): 3.81 µM | LC50 (UO-31): > 100 µM | GI50 (MDA-MB-231): 2.43 µM | LC50 (concentration killing 50% of cells present at time zero) (MDA-MB-231): > 100 µM | GI50 (HOP-62): 5.26 µM | LC50 (50% lethal concentration) (HOP-62): > 100 µM | GI50 (CCRF-CEM): 2.51 µM | LC50 (concentration killing 50% of cells relative to time zero) (CCRF-CEM): > 100 µM | GI50 (HOP-92): 4.28 µM | LC50 (concentration killing 50% of cells) (HOP-92): > 100 µM | GI50 (PC-3): 4.76 µM | LC50 (PC-3): > 100 µM | GI50 (UACC-257): 10.1 µM | LC50 (UACC-257): > 100 µM | GI50 (OVCAR-4): 3.88 µM | LC50 (OVCAR-4): > 100 µM | hemolysis at 48 h [2]: 3.8% | GI50 (NCI-H23): 3.64 µM | CC50 (NCI-H23): > 100 µM | GI50 (HL-60(TB)): 2.66 µM | CC50 (HL-60(TB)): 72.5 µM | GI50 (786-0): 3.36 µM | LC50 (786-0): 98.4 µM | GI50 (OVCAR-5): 19.8 µM | LC50 (OVCAR-5): > 100 µM | GI50 (MOLT-4): 2.28 µM | LC50 (MOLT-4): > 100 µM

— ChEMBL document CHEMBL2417469, “Synthesis of novel analogs of 2-pyrazoline obtained from [(7-chloroquinolin-4-yl)amino]chalcones and hydrazine as potential antitumor and antimalarial agents” (Eur J Med Chem, 2013)
